As a reminder, the inhibition is the change of the read-out against control, counted positive when it falls. In general, IC50 refers to the concentration at which inhibition is half-maximal. By EC50 is commonly meant the concentration giving half of the maximal effect.

These results are taken from ChEMBL document CHEMBL2169822, “Discovery and optimization of 1,3,4-trisubstituted-pyrazolone derivatives as novel, potent, and nonsteroidal farnesoid X receptor (FXR) selective antagonists” (J Med Chem, 2012).

SMILES strings stand for the structures. The source made the active and inactive calls. No cut-off for these calls is given here.

Assay [1] can be described thus: Agonist activity at GST tagged human recombinant FXRalphaLBD expressed in Escherichia coli BL21 cells assessed as SRC-1 co-activator association at 40 uM after 30 mins by HTRF assay. Format: functional. The procedure, abridged:
(§1)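 HTRF coactivator recruitment: 10 nM GST-human FXRαLBD (residues 238–473, E. coli BL21(DE3)), 0.83 nM anti-GST-Eu cryptate, 100 nM biotin-SRC1 peptide, 41.75 nM SA/XL665. Buffer was 50 mM Hepes pH 7.0, 125 mM KF, 0.125% CHAPS, 0.05% dry milk. Compound alone or with CDCA, 30 min at room temperature. Signal was 1000×(668/620 nm). Primary screen at 40 μM; IC50 as mean ± SE, three experiments.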
Background: Time-resolved FRET reads energy transfer from a long-lived donor to a nearby acceptor.

Assay [2] is described as follows: Antagonist activity at GST-tagged human recombinant FXRalphaLBD expressed in Escherichia coli BL21 cells assessed as inhibition of CDCA-induced SRC-1 co-activator association at 40 uM by HTRF assay. Format: functional. In a few lines: as §1
A short description of assay [3]: (§2) Antagonist activity at GST-tagged human recombinant FXRalphaLBD expressed in Escherichia coli BL21 cells assessed as inhibition of CDCA-induced SRC-1 co-activator association by HTRF assay. Format: functional. The procedure, abridged:
as §1

A short description of assay [4]: Agonist activity at GST tagged human recombinant FXRalphaLBD expressed in Escherichia coli BL21 cells assessed as SRC-1 co-activator association after 30 mins by HTRF assay. Format: functional. To be noted: BL21, 0.5 h. The procedure, abridged:
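Human FXRα LBD (residues 238–473) expressed as GST fusion in E. coli BL21(DE3) (IPTG 0.2 mM, 20 °C 6 h), purified on glutathione resin then Superdex 75. 10 nM GST-FXRαLBD incubated with 0.83 nM anti-GST-Eu cryptate, 100 nM biotin-SRC1 peptide and 41.75 nM SA/XL665 in 50 mM Hepes pH 7.0, 125 mM KF, 0.125% CHAPS, 0.05% dry milk, 30 min room temperature. Signal read as 1000×(668/620 nm). Primary screen at 40 μM.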

For assay [5], the system named is HEK-293T. Kind of assay: Agonist activity at FXRalpha/RXRalpha expressed in HEK293T cells co-expressing GAL4 DBD after 18 hrs by luciferase based transactivation assay. Format: functional, cell-based. The following applies: Homo sapiens. In a few lines:
(§3)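 FXR transactivation in HEK293T cells transiently transfected with pcDNA3.1-FXRα, pcDNA3.1-RXRα, pGL3-FXRE-Luc and pRL-SV40 Renilla vector. Medium was replaced 6 h after transfection with medium holding compound at varied concentrations, with or without 20 μM CDCA, for 18 h. Read-out was dual-luciferase. Three independent experiments.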

In assay [6] the test system is Mus musculus. Put plainly: Reduction of serum triglyceride level in cholesterol-fed C57BL/6 mouse at 100 mg/kg, po after 10 days. Format: functional. More on the design: scale not given: the % may be the effect or the level left. The procedure, abridged:
(§4)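 Male C57BL/6 mice, 8–12 weeks old, were randomized into five groups of nine. Control mice had ground chow; the other groups had chow with 2% cholesterol. Compound (50 or 100 mg/kg) or reference (100 mg/kg) was suspended in 0.5% CMC-Na and given by oral gavage; control and vehicle mice got 0.5% CMC-Na. Serum and hepatic triglyceride and total cholesterol were measured.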

The subject of assay [7] is HEK-293T. Kind of assay: Antagonist activity at FXRalpha/RXRalpha expressed in HEK293T cells co-expressing GAL4 DBD assessed as inhibition of CDCA-induced transactivation at 50 uM after 18 hrs by luciferase reporter gene assay. Format: functional, cell-based. To be noted: Homo sapiens. In a few lines: as §3
Another assay relates to BL21. The assay is described as §2. Format: functional. The procedure, abridged:
as §1

The test system of assay [8] is Mus musculus. Put plainly: Reduction of hepatic triglyceride level in cholesterol-fed C57BL/6 mouse at 100 mg/kg, po after 10 days. More on the design: scale not given: the % may be the effect or the level left. Format: functional. The procedure, abridged:
as §4

In assay [9] the test system is Mus musculus. Put plainly: Reduction of hepatic cholesterol level in cholesterol-fed C57BL/6 mouse at 100 mg/kg, po after 10 days. Format: functional. Set-up: scale not given: the % may be the effect or the level left. In a few lines: as §4

Consider `COc1cc(/C=C2\C(=O)N(c3cccc(C(=O)O)c3)N=C2C)ccc1O`, for which, in assay [1], the Activity was 6.4%. The inhibition at 40 µM in assay [2] is under 5%.
Regarding `CCOC(=O)c1cccc(N2N=C(C)/C(=C/c3ccc(OCC)c(OC)c3)C2=O)c1`, the Activity in assay [1] was under 5%. Further, the inhibition at 40 µM in assay [2] was found to be 9.4%.
Regarding `CCOc1ccc(/C=C2\C(=O)N(c3cccc(C(=O)O)c3)N=C2C)cc1OC`, the IC50 in assay [3] is 69 µM. For the same molecule, the Activity in assay [1] came out at 9%. Also, the inhibition at 40 µM in [2] was 48.5%.
For `CCOc1ccc(/C=C2\C(=O)N(c3ccc(Cl)c(Cl)c3)N=C2C)cc1OC`, the Activity in assay [1] was under 5%. Further, in assay [2], the inhibition at 40 µM is 7.3%.
As to `C[C@H](CCC(=O)O)[C@H]1CC[C@H]2[C@@H]3[C@H](O)C[C@@H]4C[C@H](O)CC[C@]4(C)[C@H]3CC[C@]12C` [CHENODIOL], the EC50 in assay [4] is 12.5 µM.
For the molecule `COc1cc(/C=C2\C(=O)N(c3cccc(C(=O)OC(C)C)c3)N=C2C)ccc1O`, the Activity in assay [1] is recorded as under 5%. For the same molecule, the inhibition at 40 µM in assay [2] worked out at 29.9%.
For the molecule `CC1=NN(c2cccc(C(=O)O)c2)C(=O)/C1=C\c1ccc(O)c(O)c1`, in assay [1], the Activity is listed as under 5%. Besides, the inhibition at 40 µM in assay [2] turned out to be 17.4%.
For `CCOc1ccc(/C=C2\C(=O)N(c3ccc(C(F)(F)F)cc3)N=C2C)cc1OC` the same measures were under 5% and 9.5%.
`CC1=NN(c2cccc(C(=O)O)c2)C(=O)/C1=C\C=C\c1ccccc1`: the Activity in [1] was under 5%. Also, in assay [2], the inhibition at 40 µM turned out to be 32.1%.
As to `CC1=NN(c2ccc([N+](=O)[O-])cc2)C(=O)/C1=C(/C)c1ccc(Cl)cc1`, in assay [1], the Activity is under 5%. Moreover, in [2], the inhibition at 40 µM stood at 16.8%.
For `CCOc1ccc(/C=C2\C(=O)N(c3c(F)c(F)c(F)c(F)c3F)N=C2C)cc1OC`, the IC50 in assay [3] came out at 82.2 µM. For the same molecule, the Activity in assay [1] is recorded as under 5%. In the assay with HEK-293T [5], the result was inactive. For the same molecule, the inhibition at 40 µM in assay [2] came out at 43.6%.
Regarding `COc1cc(/C=C2\C(=O)N(c3cccc([N+](=O)[O-])c3)N=C2C(C)C)ccc1O`, in [1], the Activity is under 5%. Also, the inhibition at 40 µM in assay [2] was 26.4%.
As for `CCOc1ccc(/C=C2\C(=O)N(c3cccc([N+](=O)[O-])c3)N=C2C)cc1OC`, the Activity in assay [1] was 29.2%. In addition, in [2], the inhibition at 40 µM was under 5%.
On to `CCCCCOc1ccc(/C=C2\C(=O)N(c3cccc(C(=O)O)c3)N=C2C)cc1OC`, for which the IC50 in assay [3] worked out at 39.2 µM. In addition, in [1], the Activity is under 5%. Moreover, the outcome in the assay on HEK-293T [5] was inactive. Besides, the inhibition at 40 µM in [2] turned out to be 55.4%.
Consider `CCOc1ccc(/C=C2\C(=O)N(c3cc(C(F)(F)F)cc(C(F)(F)F)c3)N=C2C)cc1OC`, for which the Activity in assay [1] is reported as under 5%. Also, the inhibition at 40 µM in [2] was under 5%.
`COc1cc(/C=C2\C(=O)N(c3cccc(C(=O)O)c3)N=C2C)ccc1OC(C)C`: the Activity in [1] is under 5%. In addition, the inhibition at 40 µM in assay [2] was under 5%.
In the case of `CCOc1ccc(/C=C2\C(=O)N(c3cccc(C(F)(F)F)c3)N=C2C)cc1OC`, the Activity in assay [1] is on record as under 5%. The inhibition at 40 µM in assay [2] was under 5%.
For `CC1=NN(c2ccccc2)C(=O)/C1=C\c1ccccc1` the same measures were under 5% and 23.1%.
Take `CCOc1ccc(/C=C2\C(=O)N(c3ccc([N+](=O)[O-])cc3)N=C2C)cc1OC`: the Activity in [1] was found to be 12.7%. In addition, the inhibition at 40 µM in [2] was 14.8%.
For the molecule `CC1=NN(c2ccccc2)C(=O)/C1=C\c1ccc(Br)cc1`, the IC50 in [3] amounted to 9.93 µM. Moreover, the Activity in [1] is reported as under 5%. For the same molecule, the result with HEK-293T [5] was inactive. Further, in [2], the inhibition at 40 µM is 72.6%.
With `CCOc1ccc(/C=C2\C(=O)N(c3ccccc3F)N=C2C)cc1OC`, in [1], the Activity is recorded as under 5%. Moreover, in assay [2], the inhibition at 40 µM is 5.5%.
Take `C/C=C1\C(=O)C[C@H]2[C@@H]3CCC4=CC(=O)CC[C@]4(C)[C@H]3CC[C@]12C` [GUGGULSTERONE]: the results for the Activity in the assay on Mus musculus [6], in the assay with Mus musculus [8] and with Mus musculus [9] were 53.7%, 45.1% and 26.3%, respectively. Besides, the inhibition result in the assay on HEK-293T [7] is “Active”. For the same molecule, the inhibition result in the assay with BL21 is “Dose-dependent effect”. Also, the IC50 in assay [3] amounted to 89.4 µM.
As for `CCOc1ccc(/C=C2\C(=O)N(c3ccc(C(C)C)cc3)N=C2C)cc1OC`, the Activity in assay [1] is on record as under 5%. Also, the inhibition at 40 µM in [2] was 7.7%.
`COc1cc(/C=C2\C(=O)N(c3cccc(C(=O)O)c3)N=C2C)ccc1OCc1ccccc1`: in [3], the IC50 is 33.8 µM. For the same molecule, in assay [1], the Activity is on record as under 5%. In the assay with HEK-293T [5], the outcome was inactive. Moreover, the inhibition at 40 µM in assay [2] is 57.5%.
Take `CCOc1ccc(/C=C2\C(=O)N(c3cc(Cl)cc(Cl)c3)N=C2C)cc1OC`: in assay [1], the Activity is under 5%. Further, the inhibition at 40 µM in [2] was under 5%.
`CC1=NN(c2cccc([N+](=O)[O-])c2)C(=O)/C1=C\c1ccc(C)s1`: in assay [1], the Activity is given as under 5%. Also, the inhibition at 40 µM in assay [2] was under 5%.
Take `COc1ccc(/C=C2\C(=O)N(c3cccc([N+](=O)[O-])c3)N=C2C)c2ccccc12`: the Activity in assay [1] is under 5%. Moreover, the inhibition at 40 µM in assay [2] was determined as 22.7%.
